The values that follow come from ChEMBL document CHEMBL4196077, “Anti-inflammatory hybrids of secondary amines and amide-sulfamide derivatives” (Eur J Med Chem, 2018).

Data set [1] deals with C-X-C chemokine receptor type 4 (Homo sapiens) (UniProt P61073). In words: Inhibition of biotinylated TN14003 binding to CXCR4 in human MDA-MB-231 cells preincubated for 10 mins followed by TN14003 addition measured after 30 mins by rhodamine dye-based microscopic analysis. Type of data set: cell-based. An outline of the steps:
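MDA-MB-231 cells (2×10^4, seeded two days before) exposed to compound at 1, 10, 100 or 1000 nM for 10 min at room temperature, fixed in ice-cold 4% paraformaldehyde, rehydrated in PBS, then 0.05 µg/mL biotinylated TN14003 for 30 min, streptavidin-rhodamine (1:150) 30 min. Fluorescence microscopy; EC = lowest concentration with significant reduction in rhodamine signal versus untreated.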

The target is the same in data set [2]. In words: Inhibition of CXCR4 in human MDA-MB-231 cells assessed as decrease in CXCL12-dependent cell invasion at 100 nM after 22 hrs by hematoxylin and eosin staining based matrigel assay relative to control. Type of data set: functional. In short, it runs like this:
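Matrigel invasion chamber. MDA-MB-231 cells pretreated with compound (100 nM) before seeding in top chamber; 200 ng/mL CXCL12α in serum-free medium in bottom chamber as chemoattractant. 22 h in humidified incubator; non-invading cells swabbed off, invaded cells fixed in methanol, H&E stained and counted; inhibition relative to untreated invasion.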

Data set [3] deals with Mus musculus. In words: Antiinflammatory activity in mouse assessed as inhibition of xylene-induced ear edema at 10 mg/kg, ip treated after 30 mins xylene administration measured after 2 hrs relative to control. The class given is functional. In short, it runs like this:
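Xylene (30 µL total, inner and outer surfaces) applied to right ear, saline to left ear; 5 mice per group. 30 min later, 10 mg/kg i.p. in 10% DMSO/90% of 45% hydroxypropyl-β-cyclodextrin in PBS; vehicle-injected controls. Sacrificed 2 h later; 7 mm ear plugs from both ears weighed, weight difference = edema; suppression % versus control group.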

In data set [4] the target is C-X-C chemokine receptor type 4 (Homo sapiens) (UniProt P61073). In words: Potency index, ratio of AMD3100 EC to compound EC for inhibition of biotinylated TN14003 binding to CXCR4 in human MDA-MB-231 cells. The class given is functional, cell-based.
Data set [5] has as its system Mus musculus. In words: Antiinflammatory activity in mouse assessed as inhibition of xylene-induced swollen volume of ear at 10 mg/kg, ip treated after 30 mins xylene administration measured after 2 hrs. Type of data set: functional, organism-based.
In data set [6] the test system is Mus musculus. In words: Antiinflammatory activity in mouse assessed as inhibition of xylene-induced thickness of ear at 10 mg/kg, ip treated after 30 mins xylene administration measured after 2 hrs. Type of data set: functional, organism-based.
In data set [7] the test system is MDA-MB-231. In words: Cytotoxicity against human MDA-MB-231 cells assessed as reduction in cell viability at 10 uM after 24 hrs by MTT assay. Type of data set: cell-based. As to conditions: mda-mb-231, 24 h. An outline of the steps:
(§1)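 MTT-type viability assay: cells seeded at 3000/well, grown 24 h at 37 °C, then exposed to compound for 24 h at 37 °C. CellTiter 96AQ reagent added for 2 h, absorbance read at 490 nm; compared with vehicle control.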

For data set [8], the system named is MCF-10A. In words: Cytotoxicity against human MCF10A cells assessed as reduction in cell viability at 10 uM after 24 hrs by MTT assay. The class given is cell-based. An outline of the steps:
as §1

For data set [9], the target named is C-X-C chemokine receptor type 4 (Homo sapiens) (UniProt P61073). In words: Inhibition of CXCR4 in human MDA-MB-231 cells assessed as decrease in CXCL12-induced Akt phosphorylation by Western blot analysis. Type of data set: functional, cell-based.
For data set [10] the target is unchanged. In words: Inhibition of CXCR4 in human MDA-MB-231 cells assessed as decrease in CXCL12-induced p44 phosphorylation at 0.1 nM by Western blot analysis. The class given is functional, cell-based.
Data set [11] can be described thus: Half life in nude mouse plasma at 30 mg/kg, iv administered as single dose by HPLC analysis. The class given is ADME, organism-based. In short, it runs like this: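 Nude mice (~20 g), anaesthetized with ketamine (90 mg/kg)/xylazine (4.5 mg/kg), given single 30 mg/kg i.v. dose in 10% DMSO/90% of 45% hydroxypropyl-β-cyclodextrin in PBS. Orbital sinus blood at 0, 5, 20, 50 min; centrifuged 13000 g, 4 °C, filtered (10000 NMWL). Filtrate HPLC on C18, acetonitrile–water (0.1% TFA) 50:50, 254 nm; half-life from peak areas.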

A short description of data set [12]: Half life in human plasma. Type of data set: ADME.

Active and inactive are the calls of the source. No cut-off for these calls is given here.

C-X-C chemokine receptor type 4 (Homo sapiens), sequence (P61073 whole entry): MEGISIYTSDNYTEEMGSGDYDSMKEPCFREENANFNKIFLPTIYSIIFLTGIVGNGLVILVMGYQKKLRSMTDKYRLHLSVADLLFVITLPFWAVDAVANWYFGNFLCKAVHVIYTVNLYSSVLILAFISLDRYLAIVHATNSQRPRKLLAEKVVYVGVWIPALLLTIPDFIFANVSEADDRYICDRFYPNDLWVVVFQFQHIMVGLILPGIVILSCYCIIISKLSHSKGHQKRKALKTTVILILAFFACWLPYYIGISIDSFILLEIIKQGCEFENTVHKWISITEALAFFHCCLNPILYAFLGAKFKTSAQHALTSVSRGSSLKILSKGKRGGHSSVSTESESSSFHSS

For the compound `O=C(NCc1ccc(CNS(=O)(=O)c2ccccc2Cl)cc1)c1ccc(CNc2ncccn2)cc1`, the EC in data set [1] came to 1000 nM.

For `O=C(NCc1ccc(CNS(=O)(=O)c2cccc3ccccc23)cc1)c1ccc(CNc2ncccn2)cc1`, the EC in data set [1] came out at 1000 nM.

Compound `Cc1ccc(S(=O)(=O)NCc2ccc(CNC(=O)c3ccc(CNc4ncccn4)cc3)cc2)cc1` returned an EC in data set [1] of 100 nM. Besides, the inhibition in data set [2] amounted to 87%. For the same compound, in data set [3], the inhibition in vivo at 10 mg/kg was determined as 37%.

For the compound `O=C(NCc1ccc(CNS(=O)(=O)c2ccc(-c3ccc(F)cc3)cc2)cc1)c1ccc(CNc2ncccn2)cc1`, the EC in [1] turned out to be 1000 nM.

`O=C(NCc1ccc(CNS(=O)(=O)c2ccc(Cl)cc2)cc1)c1ccc(CNc2ncccn2)cc1` displayed an EC in data set [1] of 100 nM. In data set [3], the inhibition in vivo at 10 mg/kg worked out at 30%.

Turning to `O=C(NCc1ccc(CNS(=O)(=O)c2ccc(F)c(F)c2)cc1)c1ccc(CNc2ncccn2)cc1`, in data set [1], the EC was found to be 100 nM. Also, in [3], the inhibition entry was “inactive”.

In [1], `Cc1cccc(S(=O)(=O)NCc2ccc(CNC(=O)c3ccc(CNc4ncccn4)cc3)cc2)c1` had an EC of 100 nM.

In the case of `O=C(NCc1ccc(CNS(=O)(=O)c2cccc(Cl)c2)cc1)c1ccc(CNc2ncccn2)cc1`, the EC in [1] is 1 nM. Also, the Ratio in data set [4] worked out at 1000. Further, the inhibition in data set [2] was found to be 88%. Also, the inhibition entry in data set [3] was “inactive”.

Regarding `O=C(NCc1ccc(CNS(=O)(=O)c2ccccc2)cc1)c1ccc(CNc2ncccn2)cc1`, the EC in [1] stood at 1 nM. For the same compound, in [4], the Ratio was 1000. Further, in [3], the inhibition in vivo at 10 mg/kg amounted to 67%. Besides, the inhibition result in [5], in data set [6] and in [10] was “Active” in each case. Moreover, the Activity result in data set [7] and in data set [8] was “Non-Toxic” throughout. The inhibition entry in data set [9] is “Dose-dependent effect”. For the same compound, the half-life in [11] is 0.333 h; in data set [12], 2.5 h.

Turning to `O=C(NCc1ccc(CNS(=O)(=O)c2ccc([N+](=O)[O-])cc2)cc1)c1ccc(CNc2ncccn2)cc1`, the EC in [1] amounted to 1000 nM.

`O=C(NCc1ccc(CNS(=O)(=O)c2ccc3c(c2)CCO3)cc1)c1ccc(CNc2ncccn2)cc1`: the EC in [1] was 1000 nM.

In data set [1], `O=C(NCc1ccc(CNS(=O)(=O)c2ccc(F)cc2)cc1)c1ccc(CNc2ncccn2)cc1` came in with an EC of more than 1000 nM.

For the compound `Cc1ccccc1S(=O)(=O)NCc1ccc(CNC(=O)c2ccc(CNc3ncccn3)cc2)cc1`, the EC in data set [1] amounted to 10 nM. Besides, the Ratio in [4] stood at 100.

In data set [1], `O=C(NCc1ccc(CNS(=O)(=O)c2cccnc2)cc1)c1ccc(CNc2ncccn2)cc1` had an EC of more than 1000 nM.

Regarding `O=C(NCc1ccc(CNS(=O)(=O)c2cccc(C(F)(F)F)c2)cc1)c1ccc(CNc2ncccn2)cc1`, the EC in [1] was 1000 nM.

Consider `O=C(NCc1ccc(CNS(=O)(=O)c2ccccc2F)cc1)c1ccc(CNc2ncccn2)cc1`, for which the EC in data set [1] came to 1000 nM.

In turn, `O=C(NCc1ccc(CNS(=O)(=O)c2cccc(F)c2)cc1)c1ccc(CNc2ncccn2)cc1` gave an EC in [1] of 1000 nM.
